The source made the active and inactive calls. No cut-off for these calls is given here.
Legend:
Glutathione peroxidase 1 = molecular target: T1, Glutathione peroxidase 1 (Homo sapiens, UniProt P07203); test: Inhibition of GPx1 using gultathione as substrate by glutathione reductase-coupled assay
T1 sequence (P07203 whole entry): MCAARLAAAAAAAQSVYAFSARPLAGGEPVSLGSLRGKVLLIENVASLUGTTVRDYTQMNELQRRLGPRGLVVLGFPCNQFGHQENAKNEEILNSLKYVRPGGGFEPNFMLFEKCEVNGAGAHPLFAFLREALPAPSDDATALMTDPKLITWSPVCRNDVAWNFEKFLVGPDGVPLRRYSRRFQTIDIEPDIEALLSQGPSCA
Method in brief: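 GPx activity read as NADPH consumption at 340 nm. GPx oxidizes GSH to GSSG with H2O2 as co-substrate, and glutathione reductase reduces GSSG back to GSH. Earlier method, adapted to 96-well format. 0.1% Triton X-100 in all incubations to prevent compound precipitation. Docking used bovine erythrocyte GPx1.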

[1] = molecular target: T2, Glutathione peroxidase 1 (Homo sapiens) (UniProt P07203); conditions: 50 uM
T2 sequence (whole entry): T1 sequence (P07203 whole entry)

[2] = molecular target: T2, Glutathione peroxidase 1 (Homo sapiens); conditions: 250 uM
[3] = molecular target: T3, Glutathione reductase, mitochondrial (Homo sapiens) (UniProt P00390); test: Inhibition of glutathione reductase up to 200 uM
T3 sequence (whole entry): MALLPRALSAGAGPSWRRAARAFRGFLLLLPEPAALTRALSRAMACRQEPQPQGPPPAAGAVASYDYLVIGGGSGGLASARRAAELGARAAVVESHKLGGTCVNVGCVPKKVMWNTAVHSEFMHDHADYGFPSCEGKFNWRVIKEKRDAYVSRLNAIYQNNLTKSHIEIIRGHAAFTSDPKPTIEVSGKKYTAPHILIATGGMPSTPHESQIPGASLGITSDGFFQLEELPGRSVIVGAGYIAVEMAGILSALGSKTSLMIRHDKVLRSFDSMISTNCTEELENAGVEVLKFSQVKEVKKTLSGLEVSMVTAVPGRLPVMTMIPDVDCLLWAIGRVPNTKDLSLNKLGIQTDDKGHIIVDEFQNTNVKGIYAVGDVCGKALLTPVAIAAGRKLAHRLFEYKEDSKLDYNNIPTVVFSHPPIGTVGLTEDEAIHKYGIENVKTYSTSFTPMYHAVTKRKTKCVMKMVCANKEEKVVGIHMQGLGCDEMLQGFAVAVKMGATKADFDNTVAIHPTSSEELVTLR
Method in brief: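 Specific glutathione reductase assay (earlier method), compound tested at up to 200 µM.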

[4] = Resistance ratio of IC50 for human bortezomib-resistant DOGUM cells to IC50 for human DOGUM cells; type: functional
[5] = Cytotoxicity against human bortezomib-resistant GUMBUS cells after 72 hrs by MTT assay; type: functional, cell-based
Method in brief: (§1)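 Cells from two patients with chemotherapy-resistant non-Hodgkin B-cell lymphoma. Resistant sublines were made by exposure to methotrexate, etoposide, cisplatin or bortezomib in culture over 2–3 months. Microtiter MTT assay, giving the IC50 as mean ± SD of 3 or more independent experiments. Drugs were tested alone and with co-incubation with 25 µM inhibitor.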

[6] = Cytotoxicity against human DOGUM cells after 72 hrs by MTT assay; type: functional, cell-based; method in brief: as §1
[7] = Cytotoxicity against human GUMBUS cells after 72 hrs by MTT assay; type: functional, cell-based; method in brief: as §1
[8] = Resistance ratio of IC50 for human bortezomib-resistant GUMBUS cells to IC50 for human GUMBUS cells; type: functional
[9] = Cytotoxicity against human bortezomib-resistant DOGUM cells after 72 hrs by MTT assay; type: functional, cell-based; method in brief: as §1
[10] = Cytotoxicity against human etoposide-resistant DOGUM cells after 72 hrs by MTT assay; type: functional, cell-based; method in brief: as §1
[11] = Cytotoxicity against human etoposide-resistant GUMBUS cells after 72 hrs by MTT assay; type: functional, cell-based; method in brief: as §1
[12] = Resistance ratio of IC50 for human etoposide-resistant DOGUM cells to IC50 for human DOGUM cells; type: functional
[13] = Resistance ratio of IC50 for human etoposide-resistant GUMBUS cells to IC50 for human GUMBUS cells; type: functional
[14] = Cytotoxicity against human methotrexate-resistant DOGUM cells after 72 hrs by MTT assay; type: functional, cell-based; method in brief: as §1
[15] = Cytotoxicity against human methotrexate-resistant GUMBUS cells after 72 hrs by MTT assay; type: functional, cell-based; method in brief: as §1

For `Cc1nccn1CC(=O)N/N=C/c1ccc(O)cc1`, the IC50 (Glutathione peroxidase 1) was 169000 nM, the inhibition [1] was 15% and the inhibition [2] was “inactive”. For the same compound, the inhibition [3] was “inactive”.
In the case of `CC(C)C[C@H](NC(=O)[C@H](Cc1ccccc1)NC(=O)c1cnccn1)B(O)O` [BORTEZOMIB], the “Ratio IC50” value [4] is reported as 4, the IC50 [5] is reported as 35 nM and the IC50 [6] is reported as 2 nM. The IC50 [7] was 6 nM, the “Ratio IC50” value [8] was 6 and the IC50 [9] was 7 nM.
With `COc1cc([C@@H]2c3cc4c(cc3[C@@H](O[C@@H]3O[C@@H]5CO[C@@H](C)O[C@H]5[C@H](O)[C@H]3O)[C@H]3COC(=O)[C@H]23)OCO4)cc(OC)c1O` [ETOPOSIDE] the IC50 [10] was 280 nM, the IC50 [11] was 570 nM and the “Ratio IC50” value [12] was 4. For the same compound, the “Ratio IC50” value [13] was 13, the IC50 [6] was 75 nM and the IC50 [7] was 42 nM.
With `CN(Cc1cnc2nc(N)nc(N)c2n1)c1ccc(C(=O)N[C@@H](CCC(=O)O)C(=O)O)cc1` [METHOTREXATE] the IC50 [14] was 340 nM, the IC50 [15] was 534 nM and the IC50 [6] was 84 nM. For the same compound, the IC50 [7] was 24 nM.

Reference: ChEMBL document CHEMBL2163230, “Identification of a glutathione peroxidase inhibitor that reverses resistance to anticancer drugs in human B-cell lymphoma cell lines” (Bioorg Med Chem Lett, 2012)
